{"data": "Results pooled from the literature", "target": "Mitogen-activated protein kinase 9 (MAPK9, Homo sapiens, UniProt P45984)"}
{"SMILES": "COc1ncccc1-c1cnn2ccc(N3CCN(C(=O)OC(C)C)CC3)nc12", "read-out": "binding", "method": "competition with immobilised ligand", "tested at": "1 µM", "measurement": "remaining binding", "value": "100%"}
{"SMILES": "Cc1nn(C)cc1-c1nc2c(N3CCN(Cc4ccc(Cl)cc4)CC3)c(Cl)cnc2[nH]1", "read-out": "binding", "method": "competition with immobilised ligand", "tested at": "1 µM", "measurement": "remaining binding", "value": "100%"}
{"SMILES": "Cn1cc(-c2cc(F)cc(N3CCn4c(cc5c4CCCC5)C3=O)c2CO)cc(Nc2ccc(N3CCN(C4COC4)CC3)cn2)c1=O", "read-out": "enzyme activity", "action": "inhibitor", "tested at": "0.1 µM", "measurement": "inhibition", "value": "1%"}
{"SMILES": "Nc1ncc(-c2nc(N3CCOCC3)nc(N3CCOCC3)n2)c(C(F)F)n1", "read-out": "binding", "method": "competition with immobilised ligand", "tested at": "10 µM", "measurement": "remaining binding", "value": "83%"}
{"SMILES": "CC(C)(C)c1cc(C=C(C#N)C#N)cc(Br)c1O", "read-out": "enzyme activity", "action": "inhibitor", "tested at": "0.5 µM", "measurement": "remaining activity", "value": "103%"}
{"SMILES": "Cn1cncc1[C@@](O)(COc1ccc(C#N)cc1-c1ccc(OC(F)(F)F)cc1)c1ccc(C#N)cc1", "read-out": "cell-free assay", "method": "competition with immobilised ligand", "tested at": "1 µM", "measurement": "remaining binding", "value": "92%"}
{"SMILES": "Cn1cc(-c2cccc(N3CCc4c(sc5c4CC(C)(C)C5)C3=O)c2CO)cc(Nc2ccncn2)c1=O", "read-out": "enzyme activity", "action": "inhibitor", "tested at": "1 µM", "measurement": "inhibition", "value": "12%"}
{"SMILES": "O=c1[nH]c2ccccc2n1C1CCN(Cc2ccc(-c3[nH]c4cc5ncnc5cc4nc3-c3ccccc3)cc2)CC1", "read-out": "cell-free assay", "tested at": "0.5 µM", "measurement": "remaining signal", "value": "91.9%"}
